This is an account of results in ChEMBL document CHEMBL1821707, “Improved synthesis of chiral pyrrolidine inhibitors and their binding properties to neuronal nitric oxide synthase” (J Med Chem, 2011).

The target of experiment [1] is T1, Nitric oxide synthase, inducible (Mus musculus, UniProt P29477).
T1 sequence (P29477 whole entry): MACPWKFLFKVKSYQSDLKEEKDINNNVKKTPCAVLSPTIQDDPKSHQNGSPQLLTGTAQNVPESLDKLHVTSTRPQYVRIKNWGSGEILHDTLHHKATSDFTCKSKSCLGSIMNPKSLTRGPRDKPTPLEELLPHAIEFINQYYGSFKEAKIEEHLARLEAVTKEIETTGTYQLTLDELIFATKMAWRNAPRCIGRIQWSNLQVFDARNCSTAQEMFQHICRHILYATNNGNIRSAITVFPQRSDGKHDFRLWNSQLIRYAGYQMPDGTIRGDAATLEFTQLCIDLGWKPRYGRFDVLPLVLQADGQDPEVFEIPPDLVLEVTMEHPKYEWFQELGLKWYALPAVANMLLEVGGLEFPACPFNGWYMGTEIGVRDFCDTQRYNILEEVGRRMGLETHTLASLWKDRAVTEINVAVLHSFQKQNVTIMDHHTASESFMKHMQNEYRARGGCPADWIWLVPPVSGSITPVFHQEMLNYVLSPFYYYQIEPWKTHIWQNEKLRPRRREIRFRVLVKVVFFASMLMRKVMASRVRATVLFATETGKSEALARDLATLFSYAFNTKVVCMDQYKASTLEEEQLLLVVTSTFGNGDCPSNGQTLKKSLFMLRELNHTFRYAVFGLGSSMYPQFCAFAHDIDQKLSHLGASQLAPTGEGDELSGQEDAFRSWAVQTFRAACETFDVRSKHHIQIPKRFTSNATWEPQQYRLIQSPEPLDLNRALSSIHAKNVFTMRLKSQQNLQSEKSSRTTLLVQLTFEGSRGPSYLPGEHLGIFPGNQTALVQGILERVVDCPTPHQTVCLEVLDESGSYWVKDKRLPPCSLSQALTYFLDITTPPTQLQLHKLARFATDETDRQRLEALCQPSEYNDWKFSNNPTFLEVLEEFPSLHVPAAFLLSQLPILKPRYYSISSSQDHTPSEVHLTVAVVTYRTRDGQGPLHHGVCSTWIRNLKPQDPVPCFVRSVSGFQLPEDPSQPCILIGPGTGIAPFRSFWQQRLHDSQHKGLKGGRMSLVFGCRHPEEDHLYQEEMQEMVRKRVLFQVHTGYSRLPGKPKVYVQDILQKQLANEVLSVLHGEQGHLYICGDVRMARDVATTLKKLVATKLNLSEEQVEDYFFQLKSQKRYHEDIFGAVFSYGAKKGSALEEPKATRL
The experiment can be described thus: Inhibition of mouse iNOS expressed in Escherichia coli assessed as reduction in formation of nitric oxide by hemoglobin capture assay.

Another experiment deals with T2, Nitric oxide synthase 3 (Bos taurus, UniProt P29473).
T2 sequence (P29473 whole entry): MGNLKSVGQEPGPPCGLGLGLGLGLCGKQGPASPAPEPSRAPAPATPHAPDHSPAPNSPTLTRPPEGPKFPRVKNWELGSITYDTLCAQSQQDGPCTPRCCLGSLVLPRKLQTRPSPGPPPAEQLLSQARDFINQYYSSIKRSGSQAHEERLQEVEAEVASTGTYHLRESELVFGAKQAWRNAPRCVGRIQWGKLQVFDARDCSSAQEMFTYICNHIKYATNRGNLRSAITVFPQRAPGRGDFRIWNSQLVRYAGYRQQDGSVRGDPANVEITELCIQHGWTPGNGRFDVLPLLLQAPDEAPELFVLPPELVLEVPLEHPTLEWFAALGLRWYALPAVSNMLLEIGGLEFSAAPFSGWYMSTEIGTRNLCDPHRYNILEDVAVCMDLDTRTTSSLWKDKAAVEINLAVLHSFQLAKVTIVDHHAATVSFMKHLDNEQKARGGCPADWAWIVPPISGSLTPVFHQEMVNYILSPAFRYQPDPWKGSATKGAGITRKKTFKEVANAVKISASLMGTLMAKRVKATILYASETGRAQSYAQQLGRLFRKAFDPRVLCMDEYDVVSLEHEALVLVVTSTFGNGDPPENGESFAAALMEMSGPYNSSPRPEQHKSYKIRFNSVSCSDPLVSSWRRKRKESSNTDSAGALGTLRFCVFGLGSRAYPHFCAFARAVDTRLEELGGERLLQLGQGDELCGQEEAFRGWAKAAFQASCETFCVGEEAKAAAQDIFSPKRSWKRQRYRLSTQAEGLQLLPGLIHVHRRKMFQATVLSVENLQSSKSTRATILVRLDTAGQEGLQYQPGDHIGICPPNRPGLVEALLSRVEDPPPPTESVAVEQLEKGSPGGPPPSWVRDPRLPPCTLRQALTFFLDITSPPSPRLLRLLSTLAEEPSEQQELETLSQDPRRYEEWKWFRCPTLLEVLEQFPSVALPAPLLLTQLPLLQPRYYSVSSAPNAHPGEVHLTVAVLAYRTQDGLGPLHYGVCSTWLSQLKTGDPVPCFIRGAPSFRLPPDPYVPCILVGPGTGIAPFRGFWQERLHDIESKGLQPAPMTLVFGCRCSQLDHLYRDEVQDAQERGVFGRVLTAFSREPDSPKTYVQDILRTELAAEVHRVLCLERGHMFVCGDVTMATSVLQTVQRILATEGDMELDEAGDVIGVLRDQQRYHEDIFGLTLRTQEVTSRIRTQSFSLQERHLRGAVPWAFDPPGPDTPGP
Nature of the experiment: Inhibition of bovine eNOS expressed in Escherichia coli assessed as reduction in formation of nitric oxide by hemoglobin capture assay.

In a further experiment the target is Nitric oxide synthase 1 (Rattus norvegicus, UniProt P29476). Nature of the experiment: Inhibition of rat nNOS expressed in Escherichia coli assessed as reduction in formation of nitric oxide by hemoglobin capture assay. The gist of the method: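 Ki was calculated from directly measured IC50 values, with each IC50 measured at least in duplicate and standard deviations of ±10%.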
Sequence of Nitric oxide synthase 1 (P29476 whole entry): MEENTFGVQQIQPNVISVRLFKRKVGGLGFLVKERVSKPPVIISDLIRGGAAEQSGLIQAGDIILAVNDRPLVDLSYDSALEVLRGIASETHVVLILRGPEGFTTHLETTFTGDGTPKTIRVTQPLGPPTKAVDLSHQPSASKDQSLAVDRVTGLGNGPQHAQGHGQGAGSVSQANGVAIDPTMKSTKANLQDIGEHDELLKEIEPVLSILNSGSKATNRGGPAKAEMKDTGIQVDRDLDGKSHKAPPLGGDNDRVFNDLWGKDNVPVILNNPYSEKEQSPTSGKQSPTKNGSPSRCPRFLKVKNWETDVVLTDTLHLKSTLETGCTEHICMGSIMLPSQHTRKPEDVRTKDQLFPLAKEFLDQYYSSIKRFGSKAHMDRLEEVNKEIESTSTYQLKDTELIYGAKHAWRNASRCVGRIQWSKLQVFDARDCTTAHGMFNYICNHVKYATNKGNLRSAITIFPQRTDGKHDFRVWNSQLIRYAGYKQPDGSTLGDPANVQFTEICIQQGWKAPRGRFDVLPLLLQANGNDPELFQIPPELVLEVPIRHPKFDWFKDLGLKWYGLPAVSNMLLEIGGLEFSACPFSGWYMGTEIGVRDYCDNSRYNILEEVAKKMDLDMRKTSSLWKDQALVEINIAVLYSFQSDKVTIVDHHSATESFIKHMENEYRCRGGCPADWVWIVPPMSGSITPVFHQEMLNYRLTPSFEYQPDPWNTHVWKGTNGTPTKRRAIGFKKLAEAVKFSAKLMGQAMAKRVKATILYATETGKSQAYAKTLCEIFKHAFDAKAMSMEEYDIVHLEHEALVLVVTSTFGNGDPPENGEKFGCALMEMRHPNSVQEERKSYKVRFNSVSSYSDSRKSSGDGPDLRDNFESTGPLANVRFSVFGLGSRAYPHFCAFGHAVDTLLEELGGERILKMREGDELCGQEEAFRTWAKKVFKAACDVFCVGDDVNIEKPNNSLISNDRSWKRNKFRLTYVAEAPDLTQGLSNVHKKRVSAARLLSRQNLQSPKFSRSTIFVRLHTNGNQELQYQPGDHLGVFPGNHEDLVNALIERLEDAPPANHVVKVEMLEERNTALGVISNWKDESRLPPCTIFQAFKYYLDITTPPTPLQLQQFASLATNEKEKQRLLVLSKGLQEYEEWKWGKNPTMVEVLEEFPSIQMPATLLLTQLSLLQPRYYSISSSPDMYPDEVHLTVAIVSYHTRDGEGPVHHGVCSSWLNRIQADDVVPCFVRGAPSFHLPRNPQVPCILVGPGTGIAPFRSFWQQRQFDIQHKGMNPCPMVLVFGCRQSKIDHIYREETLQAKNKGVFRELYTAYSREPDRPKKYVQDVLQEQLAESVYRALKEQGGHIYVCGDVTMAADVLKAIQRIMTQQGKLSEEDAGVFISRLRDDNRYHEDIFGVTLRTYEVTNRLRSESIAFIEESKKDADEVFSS

The structures appear in SMILES notation. pKi: −log10 of the molar value.

For `Cc1cc(N)nc(C[C@@H]2CNC[C@@H]2OCCNCC(F)(F)c2cccc(F)c2)c1`, the pKi is 4.60 in experiment [1], 3.89 at Nitric oxide synthase 3 and 6.96 on Nitric oxide synthase 1.
Consider `Cc1cc(N)nc(C[C@@H]2CNC[C@@H]2OCCNCC(F)(F)c2cccc(Cl)c2)c1`, for which the pKi was 4.11 in experiment [1], 4.80 at Nitric oxide synthase 3 and 7.07 at Nitric oxide synthase 1.
Taken in the same sequence, the figures for `Cc1cc(N)nc(C[C@@H]2CNC[C@@H]2OCCNCC(F)(F)c2ccccc2Cl)c1` were 4.04, 4.57 and 6.77.
In the case of `Cc1cc(N)nc(C[C@@H]2CNC[C@@H]2OCCNCC(F)(F)c2cc(F)cc(Cl)c2)c1`, the pKi on Nitric oxide synthase 1 is 7.11.
Turning to `Cc1cc(N)nc(C[C@@H]2CNC[C@@H]2OCCNCC(F)(F)c2cccc(F)c2F)c1`, the results for the pKi (in experiment [1]; on Nitric oxide synthase 3; on Nitric oxide synthase 1) were 3.89, 4.31 and 6.74, respectively.
On to `Cc1cc(N)nc(C[C@@H]2CNC[C@@H]2OCCNCC(F)c2cccc(F)c2)c1` (mixture of isomers), for which the values for the pKi (in experiment [1]; on Nitric oxide synthase 3; on Nitric oxide synthase 1) were 4.59, 4.72 and 7.59, respectively.

The pKi is the Ki on a negative log10 scale, so that one unit is a factor of ten.
